Calls of active or inactive are those of the source. No cut-off for these calls is given here.
Tests used:
[1] = test system: A549; assay: Cytotoxicity against human A549 cells assessed as growth inhibition after 72 hrs by MTT assay; type: functional; settings: A549, 72 h
[2] = test system: NCI-H23; assay: Cytotoxicity against human NCI-H23 cells assessed as growth inhibition after 72 hrs by MTT assay; type: functional; settings: NCI-H23, 72 h
[3] = test system: NCI-H322M; assay: Cytotoxicity against human NCI-H322M cells assessed as growth inhibition after 72 hrs by MTT assay; type: functional
[4] = test system: SW-620; assay: Cytotoxicity against human SW620 cells assessed as growth inhibition after 72 hrs by MTT assay; type: functional; settings: SW-620, 72 h
How it was run: (§1)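 NCI 60-cell-line panel screen. Compounds were tested at 5 concentrations in 10-fold dilution (10^-4 to 10^-8 M) across the full panel. GI50 was taken as the molar concentration giving 50% inhibition of net cell growth.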

[5] = test system: SF-295; assay: Cytotoxicity against human SF295 cells assessed as growth inhibition after 72 hrs by MTT assay; type: functional; settings: SF-295, 72 h; how it was run: as §1
[6] = test system: SNB-75; assay: Cytotoxicity against human SNB75 cells assessed as growth inhibition after 72 hrs by MTT assay; type: functional; settings: SNB-75, 72 h; how it was run: as §1
[7] = test system: SK-MEL-2; assay: Cytotoxicity against human SK-MEL-2 cells assessed as growth inhibition after 72 hrs by MTT assay; type: functional; settings: SK-MEL-2, 72 h; how it was run: as §1
[8] = Cytotoxicity against human UACC62 cells assessed as growth inhibition after 72 hrs by MTT assay; type: functional; settings: UACC-62, 72 h; how it was run: as §1
[9] = Cytotoxicity against human OVCAR3 cells assessed as growth inhibition after 72 hrs by MTT assay; type: functional; settings: OVCAR-3, 72 h; how it was run: as §1
[10] = Cytotoxicity against human OVCAR4 cells assessed as growth inhibition after 72 hrs by MTT assay; type: functional; settings: OVCAR-4, 72 h; how it was run: as §1
[11] = Cytotoxicity against human OVCAR5 cells assessed as growth inhibition after 72 hrs by MTT assay; type: functional; settings: OVCAR-5, 72 h; how it was run: as §1
[12] = Cytotoxicity against human OVCAR8 cells assessed as growth inhibition after 72 hrs by MTT assay; type: functional; settings: OVCAR-8, 72 h; how it was run: as §1
[13] = test system: ACHN; assay: Cytotoxicity against human ACHN cells assessed as growth inhibition after 72 hrs by MTT assay; type: functional
[14] = test system: CAKI-1; assay: Cytotoxicity against human Caki1 cells assessed as growth inhibition after 72 hrs by MTT assay; type: functional; settings: CAKI-1, 72 h
[15] = test system: RXF 393; assay: Cytotoxicity against human RXF393 cells assessed as growth inhibition after 72 hrs by MTT assay; type: functional; settings: RXF 393, 72 h; how it was run: as §1
[16] = test system: SN12C; assay: Cytotoxicity against human SN12C cells assessed as growth inhibition after 72 hrs by MTT assay; type: functional; how it was run: as §1
[17] = Cytotoxicity against human UO31 cells assessed as growth inhibition after 72 hrs by MTT assay; type: functional; settings: UO-31, 72 h; how it was run: as §1
[18] = test system: DU-145; assay: Cytotoxicity against human DU145 cells assessed as growth inhibition after 72 hrs by MTT assay; type: functional; settings: DU-145, 72 h
[19] = Cytotoxicity against human Hs578T cells assessed as growth inhibition after 72 hrs by MTT assay; type: functional; settings: Hs-578T
[20] = test system: MDA-MB-468; assay: Cytotoxicity against human MDA-MB-468 cells assessed as growth inhibition after 72 hrs by MTT assay; type: functional; settings: MDA-MB-468, 72 h
[21] = test system: A-431; assay: Cytotoxicity against human A431 cells assessed as growth inhibition after 72 hrs by MTT assay; type: functional; settings: A-431, 72 h
How it was run: (§2)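 Cells were grown in medium with 10% heat-inactivated FBS plus penicillin/streptomycin: RPMI-1640 for Jurkat and CEM, DMEM for A-431, HAM's F12 for LoVo. The doxorubicin-resistant LoVo subclone was kept with 0.1 µg/mL doxorubicin. Cells were seeded at 5x10^3 per well and pre-incubated 24 h at 37 °C.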

[22] = test system: LoVo; assay: Cytotoxicity against human LoVo cells assessed as growth inhibition after 72 hrs by MTT assay; type: functional; how it was run: as §2
[23] = Cytotoxicity against human LoVo/DX cells assessed as growth inhibition after 72 hrs by MTT assay; type: functional; how it was run: as §2
[24] = test system: LoVo; assay: Resistance index, ratio of GI50 for human LoVo/DX cells to GI50 for human LoVo cells; type: functional
How it was run: (§3)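 CEMVbl-100 (vinblastine-selected CEM) was grown in RPMI-1640 with 0.1 µg/mL vinblastine. LoVoDoxo was grown in HAM's F12 with 0.1 µg/mL doxorubicin; parental CEM and LoVo were grown without drug. Media had 10% FBS. 5x10^3 cells were seeded, preincubated 24 h at 37 °C, then exposed 72 h to compound (DMSO <1%). Read-out was MTT; GI50 came from dose-response curves of ≥3 experiments. RI = GI50 resistant / GI50 parental.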

[25] = test system: CCRF-CEM; assay: Resistance index, ratio of GI50 for human vinblastin-resistant CEM cells to GI50 for human CEM cells; type: functional; how it was run: as §3
[26] = test system: Jurkat; assay: Cell cycle arrest in human Jurkat cells assessed as accumulation at G1 phase at 0.5 uM after 24 hrs by propidium iodide staining-based flow cytometry (reference value: 62.6%); type: functional
[27] = test system: Jurkat; assay: Cell cycle arrest in human Jurkat cells assessed as accumulation at G1 phase at 0.25 uM after 24 hrs by propidium iodide staining-based flow cytometry (reference value: 62.6%); type: functional
[28] = test system: Jurkat; assay: Cell cycle arrest in human Jurkat cells assessed as accumulation at S phase at 0.25 uM after 24 hrs by propidium iodide staining-based flow cytometry (reference value: 15.5%); type: functional
[29] = test system: Jurkat; assay: Cell cycle arrest in human Jurkat cells assessed as accumulation at G2/M phase at 0.5 uM after 24 hrs by propidium iodide staining-based flow cytometry (reference value: 21.9%); type: functional
[30] = test system: Jurkat; assay: Cell cycle arrest in human Jurkat cells assessed as accumulation at G2/M phase at 0.25 uM after 24 hrs by propidium iodide staining-based flow cytometry (reference value: 21.9%); type: functional
[31] = test system: Jurkat; assay: Cell cycle arrest in human Jurkat cells assessed as accumulation at subG1 phase at 0.25 uM after 24 hrs by propidium iodide staining-based flow cytometry (reference value: 5.3%); type: functional
[32] = test system: Jurkat; assay: Induction of apoptosis in human Jurkat cells assessed as caspase-3 activation at 500 nM after 6 to 24 hrs by plate reader analysis; type: functional, cell-based
How it was run: (§4)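 Jurkat cells were treated with 500 nM compound for 6 h and 24 h, then lysed. Lysates were incubated with pNA-conjugated substrates: Ac-DEVD (caspase-3), Ac-IETD (caspase-8) and LEHD (caspase-9). pNA release was read at 405 nm and normalized to Bradford protein. Results are expressed as fold increase over untreated control.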

[33] = test system: Jurkat; assay: Induction of apoptosis in human Jurkat cells assessed as caspase-8 activation at 500 nM after 6 hrs by plate reader analysis; type: functional, cell-based; how it was run: as §4
[34] = test system: Jurkat; assay: Induction of ROS generation in human Jurkat cells at 500 nM after 24 hrs by HE/DCFH2-DA staining-based flow cytometry relative to control; type: functional, cell-based
How it was run: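 Jurkat cells were exposed to 500 nM compound for 24 h, then loaded in HBSS with 2.5 µM hydroethidine or 0.1 µM H2DCFDA for 30 min at 37 °C. Flow cytometry used 488 nm excitation, with emission at 585 nm (HE) or 530 nm (DCF). Mean ± SEM of 3 experiments.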

COc1ccc2c(c1)nnc1c3cccnc3[nH]c21
GI50 [1]: 7900 nM | GI50 [2]: 5500 nM | GI50 [3]: 10000 nM | GI50 [4]: 380 nM | GI50 [5]: 1590 nM | GI50 [6]: 640 nM | GI50 [7]: 1960 nM | GI50 [8]: 910 nM | GI50 [9]: 960 nM | GI50 [10]: 1410 nM | GI50 [11]: 5720 nM | GI50 [12]: 620 nM | GI50 [13]: 200 nM | GI50 [14]: 110 nM | GI50 [15]: 660 nM | GI50 [16]: 1630 nM | GI50 [17]: 120 nM | GI50 [18]: 1880 nM | GI50 [19]: 3470 nM | GI50 [20]: 67 nM | GI50 [21]: 2350 nM | GI50 [22]: 3640 nM | GI50 [23]: 1210 nM | Ratio [24]: 0.33 | Ratio [25]: 1.57 | Activity [26]: 33.2% | Activity [27]: 30.2% | Activity [28]: 24.1% | Activity [29]: 38.2% | Activity [30]: 45.7% | Activity [31]: 27.8% | Activity [32]: Active | Activity [33]: Active | Activity [34]: Active

O=Nc1c2cccnc2n2nnc3ccc(Cl)cc3c12
GI50 [1]: 2200 nM | GI50 [2]: 1170 nM | GI50 [3]: 8600 nM | GI50 [4]: 190 nM | GI50 [5]: 2070 nM | GI50 [6]: 1420 nM | GI50 [7]: 2280 nM | GI50 [8]: 2360 nM | GI50 [9]: 250 nM | GI50 [10]: 980 nM | GI50 [11]: 1380 nM | GI50 [12]: 1800 nM | GI50 [13]: 330 nM | GI50 [14]: 130 nM | GI50 [15]: 560 nM | GI50 [16]: 1460 nM | GI50 [17]: 650 nM | GI50 [18]: 610 nM | GI50 [19]: 1050 nM | GI50 [20]: 140 nM

COc1cc2nnc3c4cccnc4[nH]c3c2cc1OC
GI50 [1]: 7900 nM | GI50 [2]: 2340 nM | GI50 [3]: 20600 nM | GI50 [4]: 440 nM | GI50 [5]: 2430 nM | GI50 [6]: 1480 nM | GI50 [7]: 11300 nM | GI50 [8]: 2490 nM | GI50 [9]: 1150 nM | GI50 [10]: 1600 nM | GI50 [11]: 2530 nM | GI50 [12]: 1250 nM | GI50 [13]: 330 nM | GI50 [14]: 180 nM | GI50 [15]: 710 nM | GI50 [16]: 2270 nM | GI50 [17]: 490 nM | GI50 [18]: 2100 nM | GI50 [19]: 3700 nM | GI50 [20]: 230 nM

COc1ccc2c(c1)nnn1c3ncccc3c(N=O)c21
GI50 [1]: 10800 nM | GI50 [2]: 5170 nM | GI50 [3]: 9670 nM | GI50 [4]: 270 nM | GI50 [5]: 4690 nM | GI50 [6]: 850 nM | GI50 [7]: 2180 nM | GI50 [8]: 850 nM | GI50 [9]: 1110 nM | GI50 [10]: 1290 nM | GI50 [11]: 8020 nM | GI50 [12]: 3900 nM | GI50 [13]: 94 nM | GI50 [14]: 89 nM | GI50 [15]: 310 nM | GI50 [16]: 1400 nM | GI50 [17]: 76 nM | GI50 [18]: 1860 nM | GI50 [19]: 1170 nM | GI50 [20]: 32 nM | GI50 [21]: 930 nM | GI50 [22]: 1280 nM | GI50 [23]: 650 nM | Ratio [24]: 0.51 | Ratio [25]: 2 | Activity [26]: 28.1% | Activity [27]: 35.5% | Activity [28]: 25.1% | Activity [29]: 44.7% | Activity [30]: 39.4% | Activity [31]: 22.5% | Activity [32]: Active | Activity [33]: Active | Activity [34]: Active

COc1cc2nnn3c4ncccc4c(N=O)c3c2cc1OC
GI50 [1]: 13300 nM | GI50 [2]: 2220 nM | GI50 [3]: 22700 nM | GI50 [4]: 210 nM | GI50 [5]: 2620 nM | GI50 [6]: 2250 nM | GI50 [7]: 17300 nM | GI50 [8]: 2920 nM | GI50 [9]: 460 nM | GI50 [10]: 1910 nM | GI50 [11]: 2690 nM | GI50 [12]: 820 nM | GI50 [13]: 250 nM | GI50 [14]: 48 nM | GI50 [15]: 400 nM | GI50 [16]: 1800 nM | GI50 [17]: 400 nM | GI50 [18]: 1990 nM | GI50 [19]: 6800 nM | GI50 [20]: 160 nM | GI50 [21]: 1410 nM | GI50 [22]: 3890 nM | GI50 [23]: 4330 nM | Ratio [24]: 1.11 | Ratio [25]: 2.13 | Activity [26]: 21% | Activity [27]: 37.3% | Activity [28]: 15.4% | Activity [29]: 54.3% | Activity [30]: 47.3% | Activity [31]: 18.7% | Activity [32]: Active | Activity [33]: Active | Activity [34]: Active

From ChEMBL document CHEMBL3351507, “11H-Pyrido[3',2':4,5]pyrrolo[3,2-c]cinnoline and pyrido[3',2':4,5]pyrrolo[1,2-c][1,2,3]benzotriazine: two new ring systems with antitumor activity” (2014)
